Compound activity deposited in PubChem BioAssay by The Scripps Research Institute Molecular Screening Center.
HTR5A inv ctr – HTR5A inverse agonism, opioid heterodimer counter-screen | P47898 | HTR5A cell line, luminescence | inhibition, % at 9.3 µM | 0.083% of 340,000 active | AID 504634; in the data active = inhibition mostly above about 23%, no sharp cut-off; inactive = mostly below about 18%;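 note: 0% = cells with DMSO and 100% = no-cell wells with DMSO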
OPRM1-OPRD1 inv – inverse agonist of human OPRM1-OPRD1 heterodimerization; AID 504357; 0.21% of 340,000 active; cell-based MOR-DOR heterodimer luminescence, inverse agonism; P35372+P41143; inhibition, % at 9.3 µM; in the data active = inhibition above about 22%, passing the limit was not always enough;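 note: 0% = cells with DMSO and 100% = wells without cells with DMSO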
MC4R ag barr – human MC4R agonism via beta-arrestin | P32245 | U2OS MC4R beta-arrestin complementation, luminescence; percent of melanotan II response, DMSO zero | activation, % at 8.9 µM | 0.98% of 360,000 active;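 active = activation above a per-plate cutoff, the mean activation of sample wells on that plate plus 3 SD, cut at about 8% in these data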
MOR-DOR ag – OPRM1-OPRD1 heterodimerization agonism | activation, % at 9.3 µM | cells, luminescence | 0.3% of 340,000 active | AID 504326 | P35372+P41143;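 note: 0% = vehicle-treated cells and 100% = reference agonist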
MC4R antagonist – human MC4R antagonism in cAMP assay | inhibition, % at 6.5 µM | MC4R-expressing cells, MTII-stimulated cAMP, LANCE TR-FRET | 0.48% of 360,000 active | AID 540295;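 active = inhibition above its plate's cutoff, the mean of tested wells on that plate plus 3 SD, cut at about 29% in these data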;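 note: 0% = Melanotan II alone and 100% = Melanotan II plus saturating MCL0020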
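System – human MC4R-expressing U2OS cells · Also added – Melanotan II · Dosing – one concentration, 6.5 µM nominal · Timing – 30-min compound, 1-h challenge, 1-h detection, room temperature · Measured by – Eu-cAMP/anti-cAMP TR-FRET, emission 671 nm · Replicates – singlicate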
HTR5A ag – counter-screen for OPRM1-OPRD1 agonists: human HTR5A agonism. activation, % at 9.3 µM. 0.61% of 340,000 active. P47898. HTR5A agonist assay, luminescence, cell-based; in the data active = activation mostly above about 9.5%, no sharp cut-off; inactive = mostly below about 7.6%;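 note: 0% = cells with vehicle only and 100% = reference agonist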
MOR-DOR ag conf – OPRM1-OPRD1 heterodimer agonism, confirmation | shares compounds with MOR-DOR ag | cells, MOR-DOR heterodimerization, luminescence complementation | activation, % at 9.3 µM | 45% of 830 active | AID 504904;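 note: 0% = vehicle-treated cells and 100% = reference agonist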
HTR5A ag counter – HTR5A agonism, opioid heterodimer counter-screen | shares compounds with MOR-DOR ag | HTR5A agonist counterscreen, cell luminescence | activation, % at 9.3 µM | 8% of 830 active; in the data active = activation above about 17%;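 note: 0% = vehicle-treated cells and 100% = reference agonist response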
* marks the source's active call; other numbers are inactive results; i = inactive; + = active, no number; ! = not confirmed by another sample. A selection: hits, their analogues and other compounds. The true share with any hit is near 2.4%. Cut-off read from the data, not from the text of the source, unless noted: active = activation above about 18%; inactive = the rest.

SMILES	HTR5A inv ctr	OPRM1-OPRD1 inv	MC4R ag barr	MOR-DOR ag	MC4R antagonist	HTR5A ag	others
COC(=O)C1=C(c2ccc(F)cc2OCc2ccccc2)C[C@@H]2CC[C@H]1N2C(=O)N1CCC(O)(c2ccc(Cl)cc2)CC1	-3	-14	0	2	1	1
NC(=Nc1ccccc1)NN=Cc1c[nH]c2ccccc12	-49	-5	-1	1	-17	13*
C=C1C(=O)O[C@@H]2C[C@@H](C)[C@@H]3C=CC(=O)[C@@]3(C)[C@@H](OC(=O)CC(=O)O[C@H]3[C@@H]4C(=C)C(=O)O[C@@H]4C[C@@H](C)[C@@H]4C=CC(=O)[C@]43C)[C@H]12	7	46*	-2	-8	6	-2
Cc1cccc(OP(=O)(NCc2ccccc2)Oc2cccc(C)c2)c1	-6	-96	1	18	14	4
CC1(C)C[C@H]2C=C(C=O)[C@]3(C=O)C[C@]3(C)[C@H]2C1	1	-61	3	11	15	42*
CC12CC[C@H]3[C@@H](CCC4(O)C[C@H](O)CCC34/C=N/NC(=O)Cc3ccccc3)C1(O)CCC2C1=CC(=O)OC1 (some centres undefined)	-18	-11	1	2	-4	7
Cc1cc([N+](=O)[O-])c(Cl)cc1NC(=O)C(C)C	5	-1	0	0	11	-3
C=CCCC1(CC(C)C)C(=O)NC(=S)NC1=O	0	9	0	-2	-2	0
CC12CCC(O)CC1CCC1C2CCC2(C)C(C3=CC(=O)OC3)C(O)CC12O (centres undefined)	-128	-304	13*	69*	2	33*
CC(C)=CCN1CC[C@@]2(C)c3cc(O)ccc3C[C@@H]1C2C (some centres undefined)	1	-150	0	37*	5	0	MOR-DOR ag conf=-1;HTR5A ag counter=-1
O=C(OC1CC2CCC(N2)C1C(=O)O)c1ccccc1 (centres undefined)	13	-4	-2	1	8	-6
CC(=O)OC1C2CCC1C(N1CCCCC1)CC2 (centres undefined)	0	12	-3	-2	26	-2
FC(F)(F)c1ccccc1NC1=NCCCS1	11	1	1	0	22	-4
Cc1cc(NC(=O)COC(=O)c2c(C)nn(Cc3ccccc3)c2C)no1	-5	-2	-1	0	8	12*
CC(=O)c1ccc2c(c1)C1C(Cl)C(Sc3ccccc3[N+](=O)[O-])CC1C(c1ccccc1[N+](=O)[O-])N2 (centres undefined)	3	-37	-1	7	10	11*
CCCC(C)C(=O)NC1CCSC1=O (centres undefined)	3	5	0	-1	4	1
CC(C)C[C@H]1C(=O)N2CCC[C@H]2[C@]2(O)O[C@](NC(=O)[C@@H]3C=C4c5cccc6[nH]cc(c56)C[C@H]4N(C)C3)(C(C)C)C(=O)N12	-58	-41	1	8	-11	16
CCCNC(=O)N1[C@H]2CC[C@@H]1C(C(=O)OC)=C(c1cccc(C#N)c1)C2	-4	6	-1	-1	6	13*
c1ccc2c(CCNC3=NCCC3)c[nH]c2c1	-44	14	-2	-2	7	11*
Cc1cc(NC(=O)COC(=O)c2c(C)nn(Cc3ccccc3Cl)c2Cl)no1	-21	-4	4	1	-1	9
O=[N+]([O-])CCO	-2	14	-1	-3	6	0
CC(=O)OC1C2CCCC1C(N1CCCC1)CC2 (centres undefined)	1	12	-1	-3	-3	13*!
COC(=O)C1=C(c2ccc(OC(F)(F)F)cc2)C[C@@H]2CC[C@H]1N2C(=O)NCCOc1ccccc1Cl	5	-17	-1	3	4	2
Clc1ccc(CSC(Cn2ccnc2)c2ccc(Cl)cc2Cl)cc1 (centres undefined)	-21	i	0	+	8	8	MOR-DOR ag conf=i;HTR5A ag counter=0
CNc1cc(Cl)c2nonc2c1[N+](=O)[O-]	16	33*	-2	-6	-33	-5
SMILES	HTR5A inv ctr	OPRM1-OPRD1 inv	MC4R ag barr	MOR-DOR ag	MC4R antagonist	HTR5A ag	others
CCn1nc(-c2ccccc2)nc2c(=O)n(C)c(=O)nc1-2	18	-142	0	24*	-44	9
Nc1ccc(-c2ccccc2)cc1	-3	8	0	-2	-3	1
CCN(CC)c1ccc(/C=N/c2sc3c(c2C#N)C2CCN3CC2)c(O)c1	11	42*	-2	-8	-2	-3
C[C@]12CC[C@H](O)C[C@H]1CC[C@@H]1[C@@H]2CC[C@]2(C)[C@@H](C3=CC(=O)OC3)CC[C@]12O	-74	-395	34*	71*	21	37*
CC1(C)CN=C(Nc2ccccc2C(F)(F)F)S1	0	14	-1	-2	6	11*
CC1Oc2cc3c(-c4c(O)cc(O)c5c(O)c6c(cc45)OC(C)C(C)C6=O)c(O)cc(O)c3c(O)c2C(=O)C1C (centres undefined)	16	-44	9.7*	9	20	-3
O=c1c2ccccc2nc(/C=C/c2ccccc2F)n1-c1ccccc1O	3	-150	3	29*	10	-1
CCC1(CCC(C)C)C(=O)NC(=S)NC1=O	0	15	-1	-3	7	0
CC(=O)c1ccc2c(c1)C1C(Cl)C(Sc3ccccc3[N+](=O)[O-])CC1C(c1ccccc1)N2 (centres undefined)	-33	-32	-2	5	-1	12
O=C(CCC(=O)N1CCC2(CC1)OCCO2)Nc1nnc(C2CCCCC2)s1	10	16	-1	-3	2	-4
CC1=C2C(=O)C3C(CC=C4CC(O)CCC43C)C2CCC12OC1CC(C)CNC1C2C (centres undefined)	-12	13	1	-3	21	3
O=C1NC(=O)C(=Cc2ccc(-c3ccc(S(=O)(=O)N4CCOCC4)cc3)o2)C(=O)N1	0	11	-2	-2	36*	0
CC1=CC2OC3CC4OC(=O)C=CC=CC(=O)OCCC(C)C(O)C(=O)OCC2(CC1)C4(C)C31CO1 (centres undefined)	-16	-9	8.9*	2	37*	4
CC1[C@H]2Cc3ccc(O)cc3[C@]1(C)CCN2C (some centres undefined)	-2	-179	1	44*	17	1	MOR-DOR ag conf=42*;HTR5A ag counter=1
